# Laboratory results from ChEMBL document CHEMBL3593175, “Bicyclic [3.3.0]-Octahydrocyclopenta[c]pyrrolo Antagonists of Retinol Binding Protein 4: Potential Treatment of Atrophic Age-Related Macular Degeneration and Stargardt Disease” (J Med Chem, 2015).
# Tests used:
# [1] = biological target: T1, Retinol-binding protein 4 (Homo sapiens, UniProt P02753); experiment: Displacement of [3H]-retinol from RBP4 (unknown origin) by scintillation proximity assay
# [2] = biological target: T1, Retinol-binding protein 4; experiment: Inhibition of retinol-induced interaction of bacterially expressed MBP-tagged RBP4 (unknown origin) with Eu3+ cryptate labeled TTR by HTRF assay
# [3] = Kinetic solubility in phosphate buffered saline at pH 7.4; assay type: physicochemical; settings: buffer
# Rattus norvegicus [4] = experiment: Plasma clearance in Sprague-Dawley rat at 2 mg/kg, iv by HPLC/MS/MS method; assay type: ADME, organism-based; settings: in vivo
# How it was run: (§1)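 Male Sprague Dawley rats, 3 per group, single dose: 2.0 mg/kg IV tail vein (0.4 mg/mL, 5 mL/kg; 3% DMA/45% PEG300/12% ethanol/40% sterile water) or 5.0 mg/kg oral gavage (0.5 mg/mL, 10 mL/kg; 2% Tween 80 in 0.9% saline). Plasma sampled pre-dose to 48 h, assayed by HPLC/MS/MS. Non-compartmental analysis; AUC by log/linear (IV) or linear up/log down trapezoidal (PO).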
# [5] = biological target: T2, Nuclear receptor subfamily 1 group I member 2 (Homo sapiens, UniProt O75469); experiment: Activation of human PXR; assay type: ADME
# T2 sequence (O75469 whole entry): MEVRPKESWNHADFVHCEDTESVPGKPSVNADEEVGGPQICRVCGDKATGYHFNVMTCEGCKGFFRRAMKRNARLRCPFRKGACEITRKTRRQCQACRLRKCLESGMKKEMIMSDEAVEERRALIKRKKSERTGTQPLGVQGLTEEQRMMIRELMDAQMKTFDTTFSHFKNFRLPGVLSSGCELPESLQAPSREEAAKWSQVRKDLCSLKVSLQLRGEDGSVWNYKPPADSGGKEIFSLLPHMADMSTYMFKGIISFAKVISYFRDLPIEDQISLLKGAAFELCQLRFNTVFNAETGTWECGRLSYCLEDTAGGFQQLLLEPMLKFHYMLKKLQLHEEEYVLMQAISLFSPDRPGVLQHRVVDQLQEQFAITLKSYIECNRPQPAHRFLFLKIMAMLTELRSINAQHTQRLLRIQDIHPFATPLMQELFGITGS
# Liver microsome [6] = experiment: Intrinsic clearance in rat liver microsomes; assay type: ADME
# Cytochrome P450 3A4 = Cytochrome P450 3A4 (Homo sapiens, UniProt P08684); experiment: Inhibition of CYP3A4 (unknown origin); assay type: ADME
# Chain of Cytochrome P450 3A4 (P08684 whole entry): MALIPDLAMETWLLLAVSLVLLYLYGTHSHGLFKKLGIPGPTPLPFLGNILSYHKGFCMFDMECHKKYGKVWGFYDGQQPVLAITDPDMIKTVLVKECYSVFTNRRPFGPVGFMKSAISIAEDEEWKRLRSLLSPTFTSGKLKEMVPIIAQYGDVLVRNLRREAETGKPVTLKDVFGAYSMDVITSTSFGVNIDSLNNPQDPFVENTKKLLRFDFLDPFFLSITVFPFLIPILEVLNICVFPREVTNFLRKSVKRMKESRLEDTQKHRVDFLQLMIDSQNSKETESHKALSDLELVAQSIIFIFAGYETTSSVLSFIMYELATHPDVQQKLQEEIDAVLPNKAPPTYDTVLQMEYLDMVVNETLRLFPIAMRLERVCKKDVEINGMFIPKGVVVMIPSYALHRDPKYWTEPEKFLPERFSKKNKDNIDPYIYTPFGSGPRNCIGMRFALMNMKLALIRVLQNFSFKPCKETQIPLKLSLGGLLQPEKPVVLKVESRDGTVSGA
# Rattus norvegicus [7] = experiment: Volume of distribution at steady state in Sprague-Dawley rat at 2 mg/kg, iv by HPLC/MS/MS method; assay type: ADME, organism-based; settings: in vivo; how it was run: as §1
# Rattus norvegicus [8] = experiment: Elimination half life in Sprague-Dawley rat at 5 mg/kg, po qd administered for 7 days measured on day 7 post last dose by HPLC/MS/MS method; assay type: ADME, organism-based; settings: in vivo, 168 h
# How it was run: (§2)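 Male Sprague Dawley rats (n=3) were dosed orally by gavage at 5 mg/kg (1.0 mg/mL) once daily on Days 1–7, with a vehicle group run in parallel. Plasma was taken pre-dose on Days 1–6, then pre-dose and at 0.25–48 h on Day 7, and analysed by HPLC/MS/MS. Non-compartmental PK; terminal half-life needed at least three non-zero points after Tmax.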
# Rattus norvegicus [9] = experiment: Apparent terminal half life in Sprague-Dawley rat at 2 mg/kg, iv by HPLC/MS/MS method; assay type: ADME, organism-based; settings: in vivo; how it was run: as §1
# Rattus norvegicus [10] = experiment: Elimination half life in Sprague-Dawley rat at 5 mg/kg, po measured on day 1 by HPLC/MS/MS method; assay type: ADME, organism-based; settings: in vivo
# How it was run: (§3)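 Male Sprague Dawley rats (n=3) were given one 5 mg/kg oral gavage dose (1.0 mg/mL) on Day 1 in 2% Tween 80 in 0.9% saline. Plasma was sampled pre-dose and at 0.25–48 h and measured by HPLC/MS/MS. Non-compartmental analysis: Cmax and Tmax taken directly from the data; half-life from terminal regression over at least three non-zero points after Tmax.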
# Plasma [11] = experiment: Protein binding in rat plasma; assay type: ADME, cell-free
# Rattus norvegicus [12] = experiment: AUClast in Sprague-Dawley rat at 5 mg/kg, po measured on day 1 by HPLC/MS/MS method; assay type: ADME, organism-based; parameters: dose 5 mg/kg, time 0 - last, route oral; settings: in vivo; how it was run: as §3
# [13] = Plasma concentration in Sprague-Dawley rat at 5 mg/kg, po qd administered for 7 days measured on day 7 prior to administration of last dose by HPLC/MS/MS method; assay type: ADME, organism-based; how it was run: as §2
# Rattus norvegicus [14] = experiment: Oral bioavailability in Sprague-Dawley rat at 5 mg/kg by HPLC/MS/MS method; assay type: ADME, organism-based; settings: in vivo; how it was run: as §1
# Plasma [15] = experiment: Initial plasma concentration in Sprague-Dawley rat at 2 mg/kg, iv by HPLC/MS/MS method; assay type: ADME, organism-based; settings: in vivo; how it was run: as §1
# [16] = Intrinsic clearance in cynomolgus monkey liver microsomes; assay type: ADME, Macaca fascicularis
# Rattus norvegicus [17] = experiment: AUClast in Sprague-Dawley rat at 2 mg/kg, iv by HPLC/MS/MS method; assay type: ADME, organism-based; parameters: dose 2 mg/kg, time 0 - last, route intravenous; settings: in vivo; how it was run: as §1
# Cytochrome P450 2C19 = Cytochrome P450 2C19 (Homo sapiens, UniProt P33261); experiment: Inhibition of CYP2C19 (unknown origin); assay type: ADME
# Chain of Cytochrome P450 2C19 (P33261 whole entry): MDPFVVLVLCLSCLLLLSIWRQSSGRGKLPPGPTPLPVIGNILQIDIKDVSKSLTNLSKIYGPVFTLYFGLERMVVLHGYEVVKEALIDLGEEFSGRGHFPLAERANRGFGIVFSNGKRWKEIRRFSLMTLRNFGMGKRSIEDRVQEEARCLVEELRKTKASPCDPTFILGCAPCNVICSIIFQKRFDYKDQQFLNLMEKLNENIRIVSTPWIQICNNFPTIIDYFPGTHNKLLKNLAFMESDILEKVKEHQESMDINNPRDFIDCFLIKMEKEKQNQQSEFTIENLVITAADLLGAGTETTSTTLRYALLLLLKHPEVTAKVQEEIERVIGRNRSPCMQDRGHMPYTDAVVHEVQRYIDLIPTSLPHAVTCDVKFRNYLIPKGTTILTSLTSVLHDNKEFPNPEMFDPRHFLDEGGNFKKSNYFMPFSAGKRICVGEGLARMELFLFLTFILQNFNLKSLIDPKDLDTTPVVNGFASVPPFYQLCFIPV
# Rattus norvegicus [18] = experiment: AUClast in Sprague-Dawley rat at 5 mg/kg, po by HPLC/MS/MS method; assay type: ADME, organism-based; parameters: dose 5 mg/kg, time 0 - last, route oral; settings: in vivo; how it was run: as §1
# MDCK [19] = experiment: Apparent permeability across apical to basolateral side in MDCK cells expressing MDR1; assay type: ADME, cell-based, Canis lupus familiaris; settings: dog
# Rattus norvegicus [20] = experiment: Apparent terminal half life in Sprague-Dawley rat at 5 mg/kg, po by HPLC/MS/MS method; assay type: ADME, organism-based; settings: in vivo; how it was run: as §1
# Rattus norvegicus [21] = experiment: Cmax in Sprague-Dawley rat at 5 mg/kg, po by HPLC/MS/MS method; assay type: ADME, organism-based; parameters: dose 5 mg/kg, route oral; settings: in vivo; how it was run: as §1
# Cytochrome P450 2C9 = Cytochrome P450 2C9 (Homo sapiens, UniProt P11712); experiment: Inhibition of CYP2C9 (unknown origin)
# Chain of Cytochrome P450 2C9 (P11712 whole entry): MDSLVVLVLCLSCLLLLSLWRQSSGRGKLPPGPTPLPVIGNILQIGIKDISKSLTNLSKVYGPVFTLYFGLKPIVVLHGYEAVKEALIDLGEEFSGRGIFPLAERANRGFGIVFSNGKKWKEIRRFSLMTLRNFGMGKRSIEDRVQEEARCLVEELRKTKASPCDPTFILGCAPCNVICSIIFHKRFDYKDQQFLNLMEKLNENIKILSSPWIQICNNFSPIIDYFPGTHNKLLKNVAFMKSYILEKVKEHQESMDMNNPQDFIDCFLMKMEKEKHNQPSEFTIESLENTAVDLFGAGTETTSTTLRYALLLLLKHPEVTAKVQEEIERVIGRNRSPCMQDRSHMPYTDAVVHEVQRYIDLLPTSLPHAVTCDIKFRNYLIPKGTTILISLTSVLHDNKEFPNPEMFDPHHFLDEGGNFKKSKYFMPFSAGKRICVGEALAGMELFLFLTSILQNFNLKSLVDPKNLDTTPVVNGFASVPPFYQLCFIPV
# Rattus norvegicus [22] = experiment: Cmax in Sprague-Dawley rat at 5 mg/kg, po qd administered for 7 days measured on day 7 post last dose by HPLC/MS/MS method; assay type: ADME, organism-based; parameters: dose 5 mg/kg, route oral; settings: in vivo, 168 h; how it was run: as §2
# Cytochrome P450 2D6 = Cytochrome P450 2D6 (Homo sapiens, UniProt P10635); experiment: Inhibition of CYP2D6 (unknown origin); assay type: ADME
# Chain of Cytochrome P450 2D6 (P10635 whole entry): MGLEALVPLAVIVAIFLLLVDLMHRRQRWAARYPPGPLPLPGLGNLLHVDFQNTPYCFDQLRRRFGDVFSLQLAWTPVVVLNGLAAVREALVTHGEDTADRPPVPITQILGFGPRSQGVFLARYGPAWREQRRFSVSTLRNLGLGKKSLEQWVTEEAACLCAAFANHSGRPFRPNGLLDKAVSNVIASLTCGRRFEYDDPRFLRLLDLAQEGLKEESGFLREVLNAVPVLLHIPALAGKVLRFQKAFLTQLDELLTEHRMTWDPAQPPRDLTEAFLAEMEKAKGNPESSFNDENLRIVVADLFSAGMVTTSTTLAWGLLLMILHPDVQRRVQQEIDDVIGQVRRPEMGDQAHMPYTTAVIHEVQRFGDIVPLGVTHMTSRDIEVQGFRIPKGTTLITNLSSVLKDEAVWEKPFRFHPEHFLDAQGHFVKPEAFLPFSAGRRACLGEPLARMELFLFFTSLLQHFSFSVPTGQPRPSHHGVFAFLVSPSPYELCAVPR
# Rattus norvegicus [23] = experiment: Cmax in Sprague-Dawley rat at 5 mg/kg, po measured on day 1 by HPLC/MS/MS method; assay type: ADME, organism-based; parameters: dose 5 mg/kg, route oral; settings: in vivo; how it was run: as §3
# Liver microsome [24] = experiment: Intrinsic clearance in human liver microsomes; assay type: ADME
# Rattus norvegicus [25] = experiment: AUClast in Sprague-Dawley rat at 5 mg/kg, po qd administered for 7 days measured on day 7 post last dose by HPLC/MS/MS method; assay type: ADME, organism-based; parameters: dose 5 mg/kg, route oral, time 0 - last; settings: in vivo, 168 h; how it was run: as §2
# MDCK [26] = experiment: Apparent permeability across basolateral to apical side in MDCK cells expressing MDR1; assay type: ADME, cell-based, Canis lupus familiaris; settings: dog
# Liver = experiment: Intrinsic clearance in mouse liver microsomes; assay type: ADME
# Rattus norvegicus [27] = experiment: AUC (0 to infinity) in Sprague-Dawley rat at 5 mg/kg, po by HPLC/MS/MS method; assay type: ADME, organism-based; parameters: dose 5 mg/kg, time infinity, route oral; settings: in vivo; how it was run: as §1
# Rattus norvegicus [28] = experiment: Tmax in Sprague-Dawley rat at 5 mg/kg, po measured on day 1 by HPLC/MS/MS method; assay type: ADME, organism-based; settings: in vivo; how it was run: as §3
# Rattus norvegicus [29] = experiment: Decrease in RBP4 level in Sprague-Dawley rat plasma at 5 mg/kg, po relative to vehicle-treated control; assay type: functional; parameters: scale not given: the % may be the effect or the level left
# How it was run: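 Male Sprague-Dawley rats were dosed by oral gavage at 10 mL/kg, with 2% Tween 80 in 0.9% saline as vehicle, […]. A vehicle-dosed group served as control. Whole blood was clotted for 30 min at room temperature, then centrifuged at 2000g for 15 min at 4°C to give serum. Serum RBP4 was measured by dual ELISA.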
# Rattus norvegicus [30] = experiment: Tmax in Sprague-Dawley rat at 5 mg/kg, po qd administered for 7 days measured on day 7 post last dose by HPLC/MS/MS method; assay type: ADME, organism-based; settings: in vivo, 168 h; how it was run: as §2
# [31] = Plasma concentration in Sprague-Dawley rat at 5 mg/kg, po measured at 48 hrs post dose on day 1 by HPLC/MS/MS method; assay type: ADME, organism-based; how it was run: as §3
# Rattus norvegicus [32] = experiment: AUC (0 to infinity) in Sprague-Dawley rat at 2 mg/kg, iv by HPLC/MS/MS method; assay type: ADME, organism-based; parameters: dose 2 mg/kg, route intravenous, time infinity; settings: in vivo; how it was run: as §1
# Rattus norvegicus [33] = experiment: Decrease in RBP4 level in Sprague-Dawley rat plasma at 5 mg/kg, po qd administered for 7 days measured on day 7 post last dose relative to vehicle-treated control; assay type: functional; parameters: scale not given: the % may be the effect or the level left
# How it was run: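 Male Sprague Dawley rats received 5 mg/kg or vehicle by oral gavage once daily for 7 days, 3 per group. Whole blood clotted 30 min at room temperature, then was centrifuged at 2000g for 15 min at 4°C. Serum RBP4 was measured by dual ELISA kit per the manufacturer's instructions.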
# [34] = biological target: Voltage-gated inwardly rectifying potassium channel KCNH2 (Homo sapiens, UniProt Q12809); experiment: Inhibition of human ERG expressed in HEK293 cells by patch clamp assay; assay type: cell-based
# Chain of Voltage-gated inwardly rectifying potassium channel KCNH2 (Q12809 whole entry): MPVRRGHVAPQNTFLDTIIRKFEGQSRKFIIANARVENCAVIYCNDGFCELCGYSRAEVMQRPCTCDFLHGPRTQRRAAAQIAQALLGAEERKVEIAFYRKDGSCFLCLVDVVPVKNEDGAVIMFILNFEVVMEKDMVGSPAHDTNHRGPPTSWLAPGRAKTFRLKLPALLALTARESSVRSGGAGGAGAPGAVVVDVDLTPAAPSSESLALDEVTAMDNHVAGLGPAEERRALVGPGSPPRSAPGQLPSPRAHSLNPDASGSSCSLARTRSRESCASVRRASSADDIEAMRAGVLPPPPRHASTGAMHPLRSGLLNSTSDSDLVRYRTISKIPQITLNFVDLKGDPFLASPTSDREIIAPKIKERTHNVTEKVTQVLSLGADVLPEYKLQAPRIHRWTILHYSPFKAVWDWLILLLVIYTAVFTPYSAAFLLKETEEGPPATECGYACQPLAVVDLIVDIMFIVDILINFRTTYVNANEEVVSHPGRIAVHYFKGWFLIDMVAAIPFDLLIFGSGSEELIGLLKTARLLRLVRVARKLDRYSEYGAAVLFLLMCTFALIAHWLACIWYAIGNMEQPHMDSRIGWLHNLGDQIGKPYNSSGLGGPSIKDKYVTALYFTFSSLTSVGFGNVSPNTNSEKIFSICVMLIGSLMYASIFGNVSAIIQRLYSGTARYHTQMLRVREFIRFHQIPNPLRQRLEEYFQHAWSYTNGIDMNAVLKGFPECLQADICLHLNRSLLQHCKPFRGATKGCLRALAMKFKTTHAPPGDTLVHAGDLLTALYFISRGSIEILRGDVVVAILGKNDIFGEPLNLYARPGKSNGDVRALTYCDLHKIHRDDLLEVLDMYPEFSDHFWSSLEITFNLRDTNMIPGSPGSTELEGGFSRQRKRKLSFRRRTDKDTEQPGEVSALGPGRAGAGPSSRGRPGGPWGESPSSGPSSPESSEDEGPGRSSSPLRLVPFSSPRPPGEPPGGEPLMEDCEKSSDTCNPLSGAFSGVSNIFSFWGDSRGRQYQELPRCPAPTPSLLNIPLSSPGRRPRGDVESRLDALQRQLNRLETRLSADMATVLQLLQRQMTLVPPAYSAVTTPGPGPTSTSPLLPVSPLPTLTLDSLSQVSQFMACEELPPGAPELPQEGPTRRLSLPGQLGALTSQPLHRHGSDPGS
# [35] = Plasma concentration in Sprague-Dawley rat at 5 mg/kg, po qd administered for 7 days measured at 4 hrs post dose on day 7 by HPLC/MS/MS method; assay type: ADME, organism-based; how it was run: as §2
# [36] = Metabolic stability in human liver microsomes assessed as compound remaining at 10 uM after 30 mins; assay type: ADME; settings: read-out: Stability
# Rattus norvegicus [37] = experiment: Tmax in Sprague-Dawley rat at 5 mg/kg, po by HPLC/MS/MS method; assay type: ADME, organism-based; settings: in vivo; how it was run: as §1
# [38] = Plasma concentration in Sprague-Dawley rat at 5 mg/kg, po qd administered for 7 days measured at 48 hrs post dose on day 7 by HPLC/MS/MS method; assay type: ADME, organism-based; how it was run: as §2
# [39] = Metabolic stability in rat liver microsomes assessed as compound remaining at 10 uM after 30 mins; assay type: ADME; settings: read-out: Stability
smiles,measurement,setting,value
COc1cc(C(=O)O)nc(N2C[C@H]3C[C@@H](c4ccccc4C(F)(F)F)C[C@H]3C2)n1,IC50,[1],12.8 nM
same,IC50,[2],81.2 nM
Cc1nc(N2C[C@H]3C[C@@H](c4ccccc4C(F)(F)F)C[C@H]3C2)ncc1C(=O)O,IC50,[1],40.8 nM
same,IC50,[2],523 nM
Cc1cc(C(=O)O)nc(N2C[C@H]3C[C@@H](c4ccccc4C(F)(F)F)C[C@H]3C2)n1,Kinetic_solubility,[3],> 100 µM
same,CL,Rattus norvegicus [4],5.06 mL/h/kg
same,Activity,[5],Not Active
same,CLH,Liver microsome [6],< 0.7 microL/ml/min
same,IC50,Cytochrome P450 3A4,> 34000 nM
same,Vdss,Rattus norvegicus [7],0.156 L/kg
same,beta t1/2,Rattus norvegicus [8],49.4 h
same,betat1/2(app),Rattus norvegicus [9],22 h
same,beta t1/2,Rattus norvegicus [10],31.9 h
same,PPB,Plasma [11],99.4%
same,AUClast,Rattus norvegicus [12],1695 µM·h
same,concentration at 168 h,[13],148 µM
same,F,Rattus norvegicus [14],143%
same,C0,Plasma [15],58.6 µM
same,CLH,[16],0.7 microL/ml/min
same,AUClast,Rattus norvegicus [17],795 µM·h
same,IC50,Cytochrome P450 2C19,> 34000 nM
same,AUClast,Rattus norvegicus [18],2011 µM·h
same,Papp,MDCK [19],74.7 ×10⁻⁶ cm/s
same,betat1/2(app),Rattus norvegicus [20],38.8 h
same,Cmax,Rattus norvegicus [21],62.2 µM
same,IC50,Cytochrome P450 2C9,> 34000 nM
same,Cmax,Rattus norvegicus [22],183 µM
same,IC50,Cytochrome P450 2D6,> 34000 nM
same,Cmax,Rattus norvegicus [23],66.5 µM
same,CLH,Liver microsome [24],< 0.7 microL/ml/min
same,AUClast,Rattus norvegicus [25],6380 ng·h/mL
same,Papp,MDCK [26],82.2 ×10⁻⁶ cm/s
same,CLH,Liver,< 0.7 microL/ml/min
same,AUC,Rattus norvegicus [27],3636 µM·h
same,Tmax,Rattus norvegicus [28],2.75 h
same,Activity,Rattus norvegicus [29],85%
same,Tmax,Rattus norvegicus [30],2.17 h
same,concentration at 48 h,[31],20 µM
same,AUC,Rattus norvegicus [32],1017 µM·h
same,Activity,Rattus norvegicus [33],95%
same,IC50,[34],> 30000 nM
same,concentration at 4 h,[35],179 µM
same,"remaining at 0.5 h, 10 µM",[36],94%
same,Tmax,Rattus norvegicus [37],2.67 h
same,concentration at 48 h,[38],97.1 µM
same,"remaining at 0.5 h, 10 µM",[39],93%
